Columns and labels:
[1] = Half life in pH 7.3 phosphate buffered saline by HPLC analysis; format: physicochemical
Procedure, shortened: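 Prodrug from 50 mM DMSO-d6 stock diluted to 1.9 mM with water/DMSO-d6. Reaction started by adding phosphate buffer (50 mM stock, pH 7.3). Products followed by analytical RP18 HPLC with TBAA or TEAA buffer/acetonitrile gradient.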

[2] = Cytotoxicity against human CEM cells assessed as reduction in cell proliferation; format: cell-based; conditions: CEM cells (CCRF-CEM)
Procedure, shortened: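 CC50 is the compound concentration inhibiting CEM CD4+ T-cell proliferation by 50%. Mean ± SD of n=2-3 independent experiments.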

[3] = Selectivity index, ratio of CC50 for human CEM cells to EC50 for HIV1 HE infected in human CEM/0 cells; conditions: CEM cells (CC50) and HIV1 HE infected CEM/0 cells (EC50)
[4] = test system: Human immunodeficiency virus 1; test: Antiviral activity against HIV1 HE infected in human CEM/0 cells assessed as inhibition of virus-induced giant cell formation measured after 4 to 5 days by microscopic analysis; conditions: Human immunodeficiency virus 1, HE, CCRF-CEM
[5] = test system: Human immunodeficiency virus 2; test: Antiviral activity against HIV2 ROD infected in human CEM/0 cells assessed as inhibition of virus-induced giant cell formation measured after 4 to 5 days by microscopic analysis; conditions: Human immunodeficiency virus 2, ISOLATE ROD, CCRF-CEM
[6] = test system: Human immunodeficiency virus 2; test: Antiviral activity against HIV2 ROD infected in thymidine kinase-deficient human CEM cells assessed as inhibition of virus-induced giant cell formation measured after 4 to 5 days by microscopic analysis; conditions: Human immunodeficiency virus 2, ISOLATE ROD, CCRF-CEM
[7] = Prodrug conversion in pH 7.3 phosphate buffered saline assessed as pig liver esterase-mediated d4TTP formation by HPLC analysis; format: ADME, Sus scrofa; conditions: in vitro
Procedure, shortened: (§1)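 Prodrug diluted from 50 mM DMSO stock through a 6.0 mM intermediate into DMSO/50 mM PBS pH 7.3. Started with pig liver esterase (3 mg/mL solution in PBS) and shaken at 37 °C, 800 rpm. Aliquots quenched in MeOH at intervals, filtered, stored in liquid nitrogen and analysed by RP18 HPLC.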

[8] = Half life in pH 7.3 phosphate buffered saline in presence of pig liver esterase by HPLC analysis; format: ADME, Sus scrofa; procedure, shortened: as §1
[9] = Half life in human CEM/0 cell extracts by HPLC analysis; format: ADME, CCRF-CEM
Procedure, shortened: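 Cell extract prepared from CEM cells grown in RPMI-1640-based medium to ~3·10^6 cells/mL. Cells washed twice in cold PBS, resuspended at 10^8 cells/mL, sonicated, cleared at 10,000 rpm and stored at -80 °C. Prodrug at 6.0 mM hydrolysis solution in DMSO-d6 mixed with water and extract at 37 °C over time. Samples iced, sonicated and centrifuged; supernatant analysed by RP18 HPLC. t1/2 calculated as for chemical hydrolysis.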

half-life [1] | EC50 [4] | EC50 [5] | EC50 [6] | Drug metabolism [7] | half-life [8] | half-life [9] | SMILES | CC50 [2] | selectivity ratio [3]
89 h |  |  |  |  |  |  | CCCCCCCCCCCCCCCCOC(=O)Oc1ccc(COP(=O)(OCc2ccc(OC(=O)CCCCCC)cc2)OP(=O)(O)OP(=O)(O)OC[C@@H]2C=C[C@H](n3cc(C)c(=O)[nH]c3=O)O2)cc1.N.N (stereo partly specified) |  | 
111 h |  |  |  |  |  |  | CCCCCCCCCCCCCCCCCCOC(=O)Oc1ccc(COP(=O)(OCc2ccc(OC(=O)OCCCC)cc2)OP(=O)(O)OP(=O)(O)OC[C@@H]2C=C[C@H](n3cc(C)c(=O)[nH]c3=O)O2)cc1.N.N (stereo partly specified) |  | 
25 h | 73 nM | 40 nM | 1760 nM |  |  |  | CCCCCCCCCOC(=O)Oc1ccc(COP(=O)(OCc2ccc(OC(=O)CC)cc2)OP(=O)(O)OP(=O)(O)OC[C@@H]2C=C[C@H](n3cc(C)c(=O)[nH]c3=O)O2)cc1.N.N (stereo partly specified) | 84000 nM | 1150
66 h | 61 nM | 130 nM | 640 nM | Metabolite_Detected | 0.44 h |  | CCCCCCCCCCCCOC(=O)Oc1ccc(COP(=O)(OCc2ccc(OC(=O)CC)cc2)OP(=O)(O)OP(=O)(O)OC[C@@H]2C=C[C@H](n3cc(C)c(=O)[nH]c3=O)O2)cc1.N.N (stereo partly specified) | 33000 nM | 541
107 h | 730 nM | 170 nM | 1120 nM | Metabolite_Detected | 0.28 h |  | CCCCCCCCCCCCOC(=O)Oc1ccc(COP(=O)(OCc2ccc(OC(=O)OCCCC)cc2)OP(=O)(O)OP(=O)(O)OC[C@@H]2C=C[C@H](n3cc(C)c(=O)[nH]c3=O)O2)cc1.N.N (stereo partly specified) | 54000 nM | 74
544 h |  |  |  |  |  |  | CCCCCCOC(=O)Oc1ccc(COP(=O)(O)OP(=O)(O)OP(=O)(O)OC[C@@H]2C=C[C@H](n3cc(C)c(=O)[nH]c3=O)O2)cc1.N.N.N |  | 
90 h |  |  |  | Metabolite_Detected | 13.8 h | 6.4 h | CCCCCCCCCCCCCCCCOC(=O)Oc1ccc(COP(=O)(OCc2ccc(OC(=O)CCCCCCCC)cc2)OP(=O)(O)OP(=O)(O)OC[C@@H]2C=C[C@H](n3cc(C)c(=O)[nH]c3=O)O2)cc1.N.N (stereo partly specified) |  | 
74 h |  |  |  |  |  |  | CCCCCCCCCCCCCCOC(=O)Oc1ccc(COP(=O)(OCc2ccc(OC(=O)CC)cc2)OP(=O)(O)OP(=O)(O)OC[C@@H]2C=C[C@H](n3cc(C)c(=O)[nH]c3=O)O2)cc1.N.N (stereo partly specified) |  | 
74 h | 55 nM | 25 nM | 560 nM |  |  |  | CCCCCCCCCCCCCCCCCCOC(=O)Oc1ccc(COP(=O)(OCc2ccc(OC(=O)CCCC)cc2)OP(=O)(O)OP(=O)(O)OC[C@@H]2C=C[C@H](n3cc(C)c(=O)[nH]c3=O)O2)cc1.N.N (stereo partly specified) | 58000 nM | 1050
81 h |  |  |  |  |  |  | CCCCCCCCCCCCCCCCOC(=O)Oc1ccc(COP(=O)(OCc2ccc(OC(C)=O)cc2)OP(=O)(O)OP(=O)(O)OC[C@@H]2C=C[C@H](n3cc(C)c(=O)[nH]c3=O)O2)cc1.N.N (stereo partly specified) |  | 
84 h | 570 nM | 240 nM | 1750 nM | Metabolite_Detected | 0.51 h | 0.94 h | CCCCCCCCCCCCOC(=O)Oc1ccc(COP(=O)(OCc2ccc(OC(=O)OCC)cc2)OP(=O)(O)OP(=O)(O)OC[C@@H]2C=C[C@H](n3cc(C)c(=O)[nH]c3=O)O2)cc1.N.N (stereo partly specified) | 64000 nM | 112
56 h | 530 nM | 300 nM | 3260 nM |  |  |  | CCCCCCCCCCCCCCCCOC(=O)Oc1ccc(COP(=O)(OCCC#N)OP(=O)(O)OP(=O)(O)OC[C@@H]2C=C[C@H](n3cc(C)c(=O)[nH]c3=O)O2)cc1.N.N (stereo partly specified) | 53000 nM | 100
101 h | 340 nM | 90 nM | 230 nM |  |  |  | CCCCCCCCCOC(=O)Oc1ccc(COP(=O)(OCc2ccc(OC(=O)OCCCCCCCCC)cc2)OP(=O)(O)OP(=O)(O)OC[C@@H]2C=C[C@H](n3cc(C)c(=O)[nH]c3=O)O2)cc1.N.N | 34000 nM | 100
85 h | 160 nM | 78 nM | 240 nM |  |  |  | CCCCCCCCCCCCCCCCOC(=O)Oc1ccc(COP(=O)(OCc2ccc(OC(=O)CCCCCCCCC)cc2)OP(=O)(O)OP(=O)(O)OC[C@@H]2C=C[C@H](n3cc(C)c(=O)[nH]c3=O)O2)cc1.N.N (stereo partly specified) | 16000 nM | 100
52 h |  |  |  |  |  |  | CCCCCCCCCCCOC(=O)Oc1ccc(COP(=O)(OCc2ccc(OC(=O)CC)cc2)OP(=O)(O)OP(=O)(O)OC[C@@H]2C=C[C@H](n3cc(C)c(=O)[nH]c3=O)O2)cc1.N.N (stereo partly specified) |  | 
625 h | 330 nM | 250 nM | 1980 nM |  |  |  | CCCCCCCCCCCCOC(=O)Oc1ccc(COP(=O)(O)OP(=O)(O)OP(=O)(O)OC[C@@H]2C=C[C@H](n3cc(C)c(=O)[nH]c3=O)O2)cc1.N.N.N | > 100000 nM | > 303
30 h | 470 nM | 230 nM | 2480 nM |  |  |  | CCCCCCCCCCCCOC(=O)Oc1ccc(COP(=O)(OCCC#N)OP(=O)(O)OP(=O)(O)OC[C@@H]2C=C[C@H](n3cc(C)c(=O)[nH]c3=O)O2)cc1.N.N (stereo partly specified) | > 100000 nM | > 212
69 h |  |  |  |  |  |  | CCCCCCCCCCCCCCOC(=O)Oc1ccc(COP(=O)(OCc2ccc(OC(=O)CCCC)cc2)OP(=O)(O)OP(=O)(O)OC[C@@H]2C=C[C@H](n3cc(C)c(=O)[nH]c3=O)O2)cc1.N.N (stereo partly specified) |  | 
74 h |  |  |  |  |  |  | CCCCCCCCCCCCCCCOC(=O)Oc1ccc(COP(=O)(OCc2ccc(OC(=O)CCCC)cc2)OP(=O)(O)OP(=O)(O)OC[C@@H]2C=C[C@H](n3cc(C)c(=O)[nH]c3=O)O2)cc1.N.N (stereo partly specified) |  | 
75 h |  |  |  |  |  |  | CCCCCCCCCCCCOC(=O)Oc1ccc(COP(=O)(OCc2ccc(OC(=O)CCC)cc2)OP(=O)(O)OP(=O)(O)OC[C@@H]2C=C[C@H](n3cc(C)c(=O)[nH]c3=O)O2)cc1.N.N (stereo partly specified) |  | 
34 h |  |  |  |  |  |  | CCCCCCCCCCOC(=O)Oc1ccc(COP(=O)(OCc2ccc(OC(=O)CC)cc2)OP(=O)(O)OP(=O)(O)OC[C@@H]2C=C[C@H](n3cc(C)c(=O)[nH]c3=O)O2)cc1.N.N (stereo partly specified) |  | 
81 h | 110 nM | 90 nM | 150 nM |  |  |  | CCCCCCCCCOC(=O)Oc1ccc(COP(=O)(OCc2ccc(OC(=O)CCCCCCCCC)cc2)OP(=O)(O)OP(=O)(O)OC[C@@H]2C=C[C@H](n3cc(C)c(=O)[nH]c3=O)O2)cc1.N.N (stereo partly specified) | 37000 nM | 336
77 h |  |  |  |  |  |  | CCCCCCCCCCCCCCCCOC(=O)Oc1ccc(COP(=O)(OCc2ccc(OC(=O)CC(C)C)cc2)OP(=O)(O)OP(=O)(O)OC[C@@H]2C=C[C@H](n3cc(C)c(=O)[nH]c3=O)O2)cc1.N.N (stereo partly specified) |  | 
460 h |  |  |  |  |  |  | CCCCCCCCCCCC(=O)Oc1ccc(COP(=O)(O)OP(=O)(O)OP(=O)(O)OC[C@@H]2C=C[C@H](n3cc(C)c(=O)[nH]c3=O)O2)cc1.N.N.N |  | 
74 h |  |  | 120 nM | Metabolite_Detected | 1.6 h | 3.7 h | CCCCCCCCCCCCCCCCOC(=O)Oc1ccc(COP(=O)(OCc2ccc(OC(=O)CCCC)cc2)OP(=O)(O)OP(=O)(O)OC[C@@H]2C=C[C@H](n3cc(C)c(=O)[nH]c3=O)O2)cc1.N.N (stereo partly specified) | 21000 nM | 656
70 h |  |  |  |  |  |  | CCCCCCCCCCCCOC(=O)Oc1ccc(COP(=O)(OCc2ccc(OC(=O)C(C)C)cc2)OP(=O)(O)OP(=O)(O)OC[C@@H]2C=C[C@H](n3cc(C)c(=O)[nH]c3=O)O2)cc1.N.N (stereo partly specified) |  | 
87 h | 40 nM | 17 nM | 73 nM | Metabolite_Detected | 0.17 h | 1.2 h | CCCCCCCCCCCCOC(=O)Oc1ccc(COP(=O)(OCc2ccc(OC(=O)CCCC)cc2)OP(=O)(O)OP(=O)(O)OC[C@@H]2C=C[C@H](n3cc(C)c(=O)[nH]c3=O)O2)cc1.N.N (stereo partly specified) | 27000 nM | 675
> 1600 h | 500 nM | 290 nM | 1460 nM |  |  |  | CCCCCCCCCCCCCCCCOC(=O)Oc1ccc(COP(=O)(O)OP(=O)(O)OP(=O)(O)OC[C@@H]2C=C[C@H](n3cc(C)c(=O)[nH]c3=O)O2)cc1.N.N.N | 61000 nM | 122
> 500 h |  |  |  |  |  |  | Cc1cn([C@H]2C=C[C@@H](COP(=O)(O)OP(=O)(O)OP(=O)(O)O)O2)c(=O)[nH]c1=O [STAVUDINE TRIPHOSPHATE] |  | 
 |  |  | 31000 nM |  |  |  | Cc1cn([C@H]2C=C[C@@H](CO)O2)c(=O)[nH]c1=O [STAVUDINE] | > 50000 nM | > 116

Reference: ChEMBL document CHEMBL4613272, “Anti-HIV-Active Nucleoside Triphosphate Prodrugs” (J Med Chem, 2020)
